Compounds with a hit are over-represented: about 2.3% of the library has one in this group of screens.
GalR3 antagonist: GalR3 antagonists in HEK293 cells, primary screen, cell-based, fluorescence readout | Galanin receptor type 3 (Homo sapiens), O60755 | AID 651719, 2012 | inhibition, % at 3 µM | 0.44% of 360,000 active | HEK293 GalR3-CNG cAMP membrane potential fluorescence; galR3 body fused to GalR1 C-terminus;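 active = inhibition above the screen-wide average plus 3 SD, cut at about 13% in these data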;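 also: forskolin and galanin both at EC90 stimulate the cells; cAMP rise reported by CNG channel membrane potential dye signal; 0% = forskolin plus galanin with DMSO and 100% = forskolin alone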
NR2E3 ag-1: NR2E3 agonists in two-hybrid cells, primary screen, cell-based, luminescence, CHO-S, Gal4-NCOR/VP16-NR2E3. inhibition of corepressor binding, % at 3.98 µM. luciferase. 0.35% of 360,000 active. AID 602229, 2012;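 active = inhibition above the mean of all tested compounds plus 3 SD, cut at about 70% in these data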;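 also: 0% = DMSO with NR2E3 transfected cells and 100% = cells lacking NR2E3 construct; higher means lower luciferase signal from less NR2E3 corepressor binding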
NR2E3 ag-2: inhibitors of NR2E3-RetCOR corepressor binding, primary screen, NR2E3 agonist project, biochemical, TR-FRET, GST-NR2E3, biotin-RetCOR; Photoreceptor-specific nuclear receptor (Homo sapiens), Q9Y5X4; 1536-well; inhibition of corepressor binding, % at 4.78 µM; 0.12% of 320,000 active; AID 2300, 2010;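 active = percent inhibition above the cutoff of mean plus 3 SD of all tested compounds, set per screening campaign, cut at about 20% in these data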;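 also: 0% = DMSO wells and 100% = biotin wells as full block of FRET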
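System: GST-NR2E3 and biotin-RetCOR proteins; probe or stimulus: 7 nM biotin-RetCOR; doses: compound at 4.8 µM, single dose; schedule: Compound–protein incubation for 5 h at 4 °C; detection: time-resolved FRET; read-out: percent inhibition; controls: biotin wells as high control, 0.6% DMSO wells as low control; format: 1536-well plates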
COUP-TFII inh: NR2F2 transcriptional activity inhibitors, primary screen, cell-based, luciferase reporter, HEK293T, luminescence. COUP transcription factor 2 (Homo sapiens), P24468. HEK293T NGFI-A luciferase reporter. inhibition, % at 8.6 µM. 0.7% of 370,000 active. AID 686940, 2013;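 active = inhibition above a per-plate cutoff, mean inhibition of test wells between control levels plus 3 SD, cut at about 38% in these data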;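 also: cells cotransfected with COUP-TFII expression vector driving the NGFI-A reporter; 0% = median of COUP-TF2 test wells and 100% = reporter-only cells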
Target sequence (P24468 whole entry, looked up): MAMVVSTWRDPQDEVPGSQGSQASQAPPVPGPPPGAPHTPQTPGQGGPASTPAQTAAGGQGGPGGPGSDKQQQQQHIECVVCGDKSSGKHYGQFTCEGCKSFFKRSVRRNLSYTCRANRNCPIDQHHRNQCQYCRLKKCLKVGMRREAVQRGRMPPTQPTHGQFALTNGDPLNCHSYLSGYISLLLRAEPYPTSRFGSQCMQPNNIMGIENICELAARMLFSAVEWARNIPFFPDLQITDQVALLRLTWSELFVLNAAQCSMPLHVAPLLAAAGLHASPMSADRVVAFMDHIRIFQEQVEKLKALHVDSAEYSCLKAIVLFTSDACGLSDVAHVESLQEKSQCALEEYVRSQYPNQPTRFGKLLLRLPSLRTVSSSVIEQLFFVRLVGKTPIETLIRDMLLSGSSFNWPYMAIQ
CHT PAM: CHT positive allosteric modulators, primary screen, cell-based, membrane potential dye, choline EC20 | 0.49% of 310,000 active | CHT-expressing cells; stronger effect = higher value; LV-AA mutant CHT in HEK293 cells | AID 488977, 2010 | High affinity choline transporter 1 (Homo sapiens), Q9GZV3 | B-score at 10 µM;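 active = initial fluorescence not abnormally high and integrated response B-score, plate-corrected, over 3 SD above library mean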
CHT inh: inhibitors of human choline transporter CHT; High affinity choline transporter 1 (Homo sapiens), Q9GZV3; B-score at 10 µM; AID 488975, 2010; CHT-expressing cells, membrane potential dye, choline response; stronger effect = lower value; 0.86% of 310,000 active;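 active = B-score over 3 SD under the library average, and starting fluorescence ratio not unusually high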;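 also: choline stimulus applied at its EC90 after an EC20 pre-addition; B-score computed on integrated fluorescence ratio after choline addition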
CHT inh conf: CHT inhibitors, confirmation, cell-based, membrane potential dye, duplicate. shares compounds with CHT inh. CHT-expressing cells, choline membrane potential dye; LV-to-AA substituted CHT, HEK293 cells. CHT activity remaining % of control (stronger effect = lower value), % at 10 µM. 70% of 2,400 active;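 active = choline transporter activity left, mean of duplicates at 10 µM, below buffer-only control mean minus 3 SD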;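 also: depolarization triggered by choline at its EC90 following an EC20 pre-addition; 0% = hemicholinium-3 full block and 100% = buffer-only control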
HEK293 CHT ctr: membrane potential effects in parental HEK293, counter-screen for CHT inhibitor project, cell-based, membrane potential dye; membrane potential ratio readout (active if shifted either direction beyond buffer ±3SD; no single direction) at 10 µM; shares compounds with CHT inh; 4% of 2,400 active; choline response; active = decrease or increase beyond buffer ±3SD;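 also: parental cells lack the transporter so any hit is non-specific; ratio is peak minus trough fluorescence over baseline after EC90 choline challenge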
Active calls of the source: *; i = inactive; . = no result shown.

SMILES	GalR3 antagonist	NR2E3 ag-1	NR2E3 ag-2	COUP-TFII inh	CHT PAM	CHT inh	CHT inh conf	HEK293 CHT ctr
CC1(C)C(C=C(Cl)Cl)C1C(=O)Nc1ccc(S(=O)(=O)Nc2ncccn2)cc1 (stereo not given)	-5.0	5.9	0.6	8.8	i	-5.06*	33.0%*	i
COc1ccc(C(CCN2CCCC(C)C2)c2c(OC)cc(OC)c3c(-c4ccccc4)cc(=O)oc23)cc1 (stereo not given)	-0.4	12.5	0.8	15.2	i	-5.66*	49.9%*	i
C[C@H]1[C@@H](OC(=O)Nc2ccc(C#N)cc2)CC[C@@]23CCCN2C(=O)CCC[C@@H]13	.	.	.	3.9	.	.	.	.
CC(C)Sc1nc2c(c(=O)[nH]1)C(c1cccs1)C1=C(CC(C)(C)CC1=O)N2 (stereo not given)	-4.3	-22.1	1.6	3.1	i	-5.78*	i	i
Cc1ccc(Cn2cc(COC(=O)NCCc3c[nH]c4ccccc34)nn2)cc1	.	.	.	-16.2	.	.	.	.
Cc1cc(-c2n[nH]c(=S)n2N=Cc2cccc(Oc3ccccc3)c2)n[nH]1	.	.	.	-5.7	.	.	.	.
CN1CCN(c2ccc(Cl)cc2NC(=O)c2ccc(=O)n(C)n2)CC1	-5.6	2.4	-3.4	-4.1	i	-5.55*	56.0%*	5.27*
COc1ccc(CNC(=O)[C@H](C)NC(=O)N2CCn3c2nc2ccccc23)cc1	-7.0	39.4	-0.3	-5.7	i	-5.97*	46.5%*	i
Cc1ccc(-n2[nH]c(C)c(/C=N/Nc3ccc([N+](=O)[O-])cc3[N+](=O)[O-])c2=O)cc1C	0.4	-2.3	-0.6	8.1	i	-8.38*	35.5%*	i
COc1ccc(CNCC#Cc2cccnc2)c(OC)c1	.	.	.	-4.2	.	.	.	.
COc1cccc(NC(=O)CCNS(=O)(=O)c2ccc3c(c2)CC(C)N3C(=O)C2CC2)c1 (stereo not given)	-7.9	11.5	-4.2	-2.5	i	-5.19*	i	i
CC(CN1CCN(C)CC1)OC(=O)c1ccccc1Cl (stereo not given)	1.3	13.4	1.0	-8.2	i	-8.33*	11.9%*	i
CCCC(=O)OC12CCCN(C1)/C(=C/c1cccc(OC)c1)C2 (stereo not given)	.	.	.	-17.1	.	.	.	.
Cn1c(C(=O)NCCCN2CCOCC2)cc2c(=O)n(C)c3ccccc3c21	-1.4	-17.3	-3.8	-10.6	i	i	.	.
CCOC(=O)/C=C1\CN(Cc2cc(OC)c(OC)c(OC)c2)S(=O)(=O)c2ccccc21	-2.1	-14.6	4.3	29.5	i	i	.	.
CCCc1cc2c(=O)c(-c3ccccn3)c(C)oc2cc1O	-2.1	-14.8	2.1	-37.6	i	-12.2*	9.4%*	i
CC[C@H]1OC(=O)[C@H](C)[C@@H](O[C@H]2C[C@@](C)(OC)[C@@H](O)[C@H](C)O2)C(C)[C@@H](O[C@@H]2O[C@H](C)C[C@H](N(C)C)[C@H]2O)[C@](C)(O)C[C@@H](C)CN(C)[C@H](C)[C@@H](O)[C@]1(C)O (stereo not given in full)	.	.	.	-2.8	.	.	.	.
COC(=O)N1CCC[C@H]1c1cccc2[nH]cc(C)c12	.	.	.	4.1	.	.	.	.
O=C(c1c(O)c2ccccc2oc1=O)C1CCCCC1	-3.7	-9.6	-0.1	-1.5	i	-7.47*	58.3%*	i
CCCCCCCCN1C(=O)[C@@H](CC(=O)N2CCCC2)C[C@@]2(C(=O)OC)C1=C[C@H](COCc1ccccc1)O[C@@H]2C	.	.	.	-1.7	.	.	.	.
Cc1c(C#N)c(NC(=O)CCl)n(Cc2ccccc2)c1C	-0.8	13.5	3.4	19.3	i	i	.	.
COCCN=C1NN=C(c2cc(C)n(CC3CCCO3)c2C)CS1 (stereo not given)	-6.7	-16.7	-0.5	21.4	i	i	.	.
COC(=O)c1sc(NC(=O)c2ccc([N+](=O)[O-])o2)c(C#N)c1C	1.5	7.3	-3.3	14.2	i	-7.96*	62.2%*	2.52*
